Measurements from ChEMBL document CHEMBL4411337, “2-Aminothiazole Derivatives as Selective Allosteric Modulators of the Protein Kinase CK2. 1. Identification of an Allosteric Binding Site” (J Med Chem, 2019).
The source made the active and inactive calls. The rule behind the calls is not given here.

Columns and labels:
Homo sapiens = organism: Homo sapiens; experiment: Inhibition of PKA (unknown origin) assessed as residual activity at 50 uM relative to control
Summary of the method: (§1)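 Selectivity profiling against a panel of 44 human kinases. For each kinase, ATP was set to that kinase's Km. Values are residual activity in duplicate assays.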

[1] = biological target: Tyrosine-protein kinase Yes (Homo sapiens) (UniProt P07947); experiment: Inhibition of YES (unknown origin) assessed as residual activity at 50 uM relative to control
Summary of the method: (§2)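 Profiling panel of 44 human kinases. ATP set to each kinase's Km. Run in duplicate; duplicates within 15–17% of each other.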

[2] = biological target: Rho-associated protein kinase 1 (Homo sapiens) (UniProt Q13464); experiment: Inhibition of ROCK1 (unknown origin) assessed as residual activity at 50 uM relative to control; summary of the method: as §2
[3] = biological target: CDK9/cyclin T1 (Homo sapiens) (UniProt O60563+P50750); experiment: Inhibition of CDK9/cyclin T1 (unknown origin) assessed as residual activity at 50 uM relative to control; type: protein-complex assay; summary of the method: as §1
[4] = biological target: Serine/threonine-protein kinase pim-1 (Homo sapiens) (UniProt P11309); experiment: Inhibition of PIM1 (unknown origin) assessed as residual activity at 50 uM relative to control; summary of the method: as §1
[5] = biological target: Tyrosine-protein kinase JAK2 (Homo sapiens) (UniProt O60674); experiment: Inhibition of JAK2 (unknown origin) assessed as residual activity at 50 uM relative to control; summary of the method: as §1
Sequence of Tyrosine-protein kinase JAK2 (Homo sapiens) (O60674 whole entry): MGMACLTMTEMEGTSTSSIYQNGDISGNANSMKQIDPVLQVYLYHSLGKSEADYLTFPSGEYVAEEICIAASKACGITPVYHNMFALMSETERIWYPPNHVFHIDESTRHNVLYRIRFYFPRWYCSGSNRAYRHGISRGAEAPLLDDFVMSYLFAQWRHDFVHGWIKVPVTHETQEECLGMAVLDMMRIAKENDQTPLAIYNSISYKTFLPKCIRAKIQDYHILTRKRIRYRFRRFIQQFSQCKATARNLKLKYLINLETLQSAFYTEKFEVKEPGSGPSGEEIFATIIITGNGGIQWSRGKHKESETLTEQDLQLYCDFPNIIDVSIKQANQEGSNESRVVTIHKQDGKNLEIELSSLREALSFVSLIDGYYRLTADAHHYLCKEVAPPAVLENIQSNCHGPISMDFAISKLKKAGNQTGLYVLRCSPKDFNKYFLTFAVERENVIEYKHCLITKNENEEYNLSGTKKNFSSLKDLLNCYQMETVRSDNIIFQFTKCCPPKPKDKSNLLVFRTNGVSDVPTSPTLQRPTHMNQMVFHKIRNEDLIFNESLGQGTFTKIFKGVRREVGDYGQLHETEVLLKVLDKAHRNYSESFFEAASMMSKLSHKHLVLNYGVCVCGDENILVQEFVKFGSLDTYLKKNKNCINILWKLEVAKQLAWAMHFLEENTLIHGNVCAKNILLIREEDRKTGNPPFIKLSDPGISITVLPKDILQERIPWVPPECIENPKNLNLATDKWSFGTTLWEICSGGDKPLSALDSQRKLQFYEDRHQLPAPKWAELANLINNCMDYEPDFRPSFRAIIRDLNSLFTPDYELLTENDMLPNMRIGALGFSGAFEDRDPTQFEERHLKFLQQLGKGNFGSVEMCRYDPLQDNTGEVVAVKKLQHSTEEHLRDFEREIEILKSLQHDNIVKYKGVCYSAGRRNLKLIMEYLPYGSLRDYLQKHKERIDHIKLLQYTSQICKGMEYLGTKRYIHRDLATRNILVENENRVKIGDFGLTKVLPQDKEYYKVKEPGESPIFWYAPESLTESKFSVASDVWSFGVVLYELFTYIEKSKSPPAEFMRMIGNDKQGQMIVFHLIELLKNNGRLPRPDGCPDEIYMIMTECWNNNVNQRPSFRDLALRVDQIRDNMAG

[6] = biological target: Mast/stem cell growth factor receptor Kit (Homo sapiens) (UniProt P10721); experiment: Inhibition of cKIT (unknown origin) assessed as residual activity at 50 uM relative to control; summary of the method: as §2
Sequence of Mast/stem cell growth factor receptor Kit (Homo sapiens) (P10721 whole entry): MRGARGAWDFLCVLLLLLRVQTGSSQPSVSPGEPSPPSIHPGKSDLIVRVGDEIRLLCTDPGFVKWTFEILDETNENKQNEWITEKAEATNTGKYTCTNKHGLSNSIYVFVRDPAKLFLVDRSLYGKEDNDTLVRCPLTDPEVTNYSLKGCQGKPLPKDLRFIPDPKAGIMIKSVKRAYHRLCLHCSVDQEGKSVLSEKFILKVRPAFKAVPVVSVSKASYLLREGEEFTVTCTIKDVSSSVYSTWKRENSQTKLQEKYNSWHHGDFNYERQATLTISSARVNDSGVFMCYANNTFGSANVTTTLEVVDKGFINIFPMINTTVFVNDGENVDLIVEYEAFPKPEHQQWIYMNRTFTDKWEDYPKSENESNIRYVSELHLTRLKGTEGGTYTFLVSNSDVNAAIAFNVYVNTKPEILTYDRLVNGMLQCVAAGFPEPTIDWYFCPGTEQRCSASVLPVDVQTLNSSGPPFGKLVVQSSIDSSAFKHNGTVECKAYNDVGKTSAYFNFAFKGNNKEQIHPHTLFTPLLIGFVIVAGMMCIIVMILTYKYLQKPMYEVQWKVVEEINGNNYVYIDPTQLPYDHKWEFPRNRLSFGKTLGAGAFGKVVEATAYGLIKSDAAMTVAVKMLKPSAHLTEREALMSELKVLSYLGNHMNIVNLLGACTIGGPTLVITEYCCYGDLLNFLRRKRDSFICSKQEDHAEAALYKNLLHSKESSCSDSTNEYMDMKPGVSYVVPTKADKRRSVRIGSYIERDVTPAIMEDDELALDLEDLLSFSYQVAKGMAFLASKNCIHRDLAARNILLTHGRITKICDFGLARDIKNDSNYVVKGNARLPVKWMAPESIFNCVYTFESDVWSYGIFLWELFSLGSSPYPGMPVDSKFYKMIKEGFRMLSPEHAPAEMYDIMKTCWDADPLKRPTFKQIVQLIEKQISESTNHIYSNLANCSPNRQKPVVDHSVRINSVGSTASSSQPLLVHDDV

[7] = biological target: Aurora kinase B (Homo sapiens) (UniProt Q96GD4); experiment: Inhibition of aurora B (unknown origin) assessed as residual activity at 50 uM relative to control; summary of the method: as §2
Sequence of Aurora kinase B (Homo sapiens) (Q96GD4 whole entry): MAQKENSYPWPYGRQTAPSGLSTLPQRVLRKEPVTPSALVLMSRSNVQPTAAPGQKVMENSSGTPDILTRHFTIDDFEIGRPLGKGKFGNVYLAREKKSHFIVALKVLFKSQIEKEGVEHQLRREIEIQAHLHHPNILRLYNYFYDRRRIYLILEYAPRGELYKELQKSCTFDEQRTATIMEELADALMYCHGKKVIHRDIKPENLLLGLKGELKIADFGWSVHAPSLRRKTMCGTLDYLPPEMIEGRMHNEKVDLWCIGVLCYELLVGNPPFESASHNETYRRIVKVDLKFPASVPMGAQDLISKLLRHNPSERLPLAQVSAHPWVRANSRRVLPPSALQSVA

[8] = biological target: Mitogen-activated protein kinase 1 (Homo sapiens) (UniProt P28482); experiment: Inhibition of MAPK1 (unknown origin) assessed as residual activity at 50 uM relative to control; summary of the method: as §1
Sequence of Mitogen-activated protein kinase 1 (Homo sapiens) (P28482 whole entry): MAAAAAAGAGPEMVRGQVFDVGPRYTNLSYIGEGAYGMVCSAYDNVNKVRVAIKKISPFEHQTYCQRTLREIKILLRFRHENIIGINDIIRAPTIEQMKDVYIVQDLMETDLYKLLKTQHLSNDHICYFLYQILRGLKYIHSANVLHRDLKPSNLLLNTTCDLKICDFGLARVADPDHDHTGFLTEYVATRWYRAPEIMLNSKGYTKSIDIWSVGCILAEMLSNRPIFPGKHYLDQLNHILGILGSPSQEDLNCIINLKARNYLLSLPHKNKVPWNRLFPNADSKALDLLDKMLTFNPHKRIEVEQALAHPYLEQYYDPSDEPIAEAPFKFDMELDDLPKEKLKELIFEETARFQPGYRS

[9] = biological target: Casein kinase II alpha/beta (Homo sapiens) (UniProt P67870+P68400); experiment: Inhibition of recombinant human GST-tagged CK2alpha2/CK2beta2 at 15 uM in presence of ATP by radiometric kinase assay; type: protein-complex assay
Sequence of Casein kinase II alpha/beta (Homo sapiens) (P67870 2-215 limits assumed): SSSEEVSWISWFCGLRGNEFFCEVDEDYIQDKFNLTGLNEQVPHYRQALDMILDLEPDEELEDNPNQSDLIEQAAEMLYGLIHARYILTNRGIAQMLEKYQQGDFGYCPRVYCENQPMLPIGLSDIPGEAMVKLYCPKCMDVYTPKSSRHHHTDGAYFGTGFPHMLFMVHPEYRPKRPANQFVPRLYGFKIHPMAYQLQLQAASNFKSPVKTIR
Sequence of Casein kinase II alpha/beta (Homo sapiens) (P68400 whole entry partner): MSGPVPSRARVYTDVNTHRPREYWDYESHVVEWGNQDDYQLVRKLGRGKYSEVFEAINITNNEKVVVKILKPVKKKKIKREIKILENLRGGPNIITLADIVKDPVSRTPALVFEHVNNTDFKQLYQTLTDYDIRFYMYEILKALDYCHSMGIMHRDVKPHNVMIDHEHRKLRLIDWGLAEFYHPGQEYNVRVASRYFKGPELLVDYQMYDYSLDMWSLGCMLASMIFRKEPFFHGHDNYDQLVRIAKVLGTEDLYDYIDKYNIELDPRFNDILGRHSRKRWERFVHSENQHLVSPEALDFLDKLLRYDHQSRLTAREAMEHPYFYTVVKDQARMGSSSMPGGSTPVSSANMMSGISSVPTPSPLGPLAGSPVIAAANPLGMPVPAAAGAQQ

[10] = biological target: Glycogen synthase kinase-3 beta (Homo sapiens) (UniProt P49841); experiment: Inhibition of GSK3beta (unknown origin) assessed as residual activity at 50 uM relative to control; summary of the method: as §1
Sequence of Glycogen synthase kinase-3 beta (Homo sapiens) (P49841 whole entry, looked up): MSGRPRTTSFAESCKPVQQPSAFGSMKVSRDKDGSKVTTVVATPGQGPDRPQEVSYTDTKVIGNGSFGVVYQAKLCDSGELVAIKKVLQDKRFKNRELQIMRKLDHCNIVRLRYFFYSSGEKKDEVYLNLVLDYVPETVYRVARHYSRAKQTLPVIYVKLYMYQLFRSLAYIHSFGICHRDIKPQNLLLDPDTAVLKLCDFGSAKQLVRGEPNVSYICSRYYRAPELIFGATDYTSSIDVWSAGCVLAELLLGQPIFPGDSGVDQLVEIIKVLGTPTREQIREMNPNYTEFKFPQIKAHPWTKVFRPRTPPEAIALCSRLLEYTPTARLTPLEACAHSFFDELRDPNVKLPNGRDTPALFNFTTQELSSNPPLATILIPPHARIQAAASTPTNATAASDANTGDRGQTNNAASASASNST

[11] = biological target: Epidermal growth factor receptor (Homo sapiens) (UniProt P00533); experiment: Inhibition of EGFR (unknown origin) assessed as residual activity at 50 uM relative to control; summary of the method: as §1
[12] = biological target: RAF proto-oncogene serine/threonine-protein kinase (Homo sapiens) (UniProt P04049); experiment: Inhibition of cRAF (unknown origin) assessed as residual activity at 50 uM relative to control; summary of the method: as §2
[13] = biological target: Platelet-derived growth factor receptor alpha (Homo sapiens) (UniProt P16234); experiment: Inhibition of PDGFRalpha (unknown origin) assessed as residual activity at 50 uM relative to control; summary of the method: as §1
Sequence of Platelet-derived growth factor receptor alpha (Homo sapiens) (P16234 whole entry): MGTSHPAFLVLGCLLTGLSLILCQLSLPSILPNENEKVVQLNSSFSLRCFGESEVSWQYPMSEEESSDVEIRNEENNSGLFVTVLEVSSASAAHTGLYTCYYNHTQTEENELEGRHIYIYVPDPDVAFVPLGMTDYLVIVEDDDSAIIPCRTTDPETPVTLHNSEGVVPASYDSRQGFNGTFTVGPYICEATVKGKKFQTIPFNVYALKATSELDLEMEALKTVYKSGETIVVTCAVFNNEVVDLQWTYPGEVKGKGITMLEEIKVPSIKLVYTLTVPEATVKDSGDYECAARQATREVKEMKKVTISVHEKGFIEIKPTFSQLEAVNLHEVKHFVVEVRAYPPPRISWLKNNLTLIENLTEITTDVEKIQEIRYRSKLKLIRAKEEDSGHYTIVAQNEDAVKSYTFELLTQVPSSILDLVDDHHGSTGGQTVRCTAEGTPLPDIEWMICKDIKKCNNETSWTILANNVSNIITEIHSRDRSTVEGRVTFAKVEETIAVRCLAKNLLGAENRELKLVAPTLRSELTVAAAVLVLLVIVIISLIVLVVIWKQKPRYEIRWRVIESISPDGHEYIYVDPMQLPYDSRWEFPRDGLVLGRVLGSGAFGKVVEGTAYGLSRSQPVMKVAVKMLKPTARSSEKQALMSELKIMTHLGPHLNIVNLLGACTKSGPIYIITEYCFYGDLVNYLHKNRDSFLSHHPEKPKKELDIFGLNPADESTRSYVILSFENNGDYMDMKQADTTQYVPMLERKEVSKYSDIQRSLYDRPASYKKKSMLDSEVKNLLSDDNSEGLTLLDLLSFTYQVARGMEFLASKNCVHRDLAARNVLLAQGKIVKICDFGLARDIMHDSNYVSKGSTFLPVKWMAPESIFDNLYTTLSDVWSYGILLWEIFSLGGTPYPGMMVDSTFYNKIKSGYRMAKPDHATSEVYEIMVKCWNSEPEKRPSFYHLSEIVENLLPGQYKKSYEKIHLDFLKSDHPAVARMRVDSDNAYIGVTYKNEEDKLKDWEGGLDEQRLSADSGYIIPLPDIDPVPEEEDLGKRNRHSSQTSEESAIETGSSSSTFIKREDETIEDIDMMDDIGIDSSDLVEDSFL

[14] = biological target: Serine/threonine-protein kinase mTOR (Homo sapiens) (UniProt P42345); experiment: Inhibition of MTOR (unknown origin) assessed as residual activity at 50 uM relative to control; summary of the method: as §1

- Activity (Homo sapiens): 87%
- Activity [1]: 100%
- Activity [2]: 100%
- Activity [3]: 99%
- Activity [4]: 46%
- Activity [5]: 104%
- Activity [6]: 87%
- Activity [7]: 74%
- Activity [8]: 84%
- inhibition [9]: Active
- Activity [10]: 79%
- Activity [11]: 26%
- Activity [12]: 92%
- Activity [13]: 65%
- Activity [14]: 104%
Structure (SMILES): O=C(O)c1ccc(Nc2nc(-c3cccc([N+](=O)[O-])c3)cs2)cc1
